Data: publication PMC5901721 (Cancer research, 2018)

Assays:
[1] = tested on: MRCKα; assay: MRCKα pS1003 western blot in HEK293 cells expressing FLAG-MRCKα; format: cell-based, human; conditions: 3 µM, 2 hours
Outline: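 HEK293 cells were transfected with 10 μg pEF-FLAG-MRCKα using a lipid reagent. After 48 h, they were treated 2 h with DMSO, 3 μM or 1 μM test compound. Cells were washed in PBS and lysed in 1% SDS, 50 mM Tris-HCl pH 7.4. Lysates were shredded and analysed by SDS-PAGE and western blot for MRCKα pS1003.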

[2] = tested on: SCC12 cells; conditions: cited from earlier work
[3] = tested on: MLC2 phosphorylation in SCC12 cells; conditions: cited from earlier work

For O=C(Nc1cn[nH]c1-c1ccccn1)c1nn(C2CCNCC2)cc1Cl [BDP5290], the pS1003 immunoreactivity [1] is given as “blocked”, the SCC12 organotypic invasion [2] is given as “inhibited SCC12 organotypic invasion” and the MLC phosphorylation [3] is given as “reduced MLC phosphorylation”.
